M5 ag: human M5 muscarinic receptor agonists, primary screen, CHO-K1 cells, Fluo-8 calcium fluorescence. AID 624037, 2012. activation, % at 3 µM. hit rate 0.19% among 360,000. CHO-K1 hM5 cells; 0% DMSO wells, 100% maximal acetylcholine response;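 active = activation above the run's mean over test compounds plus 3 SD, cut at about 23% in these data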;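 note: signal is peak over basal fluorescence ratio across the kinetic read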
Target sequence (P08912 whole entry, looked up): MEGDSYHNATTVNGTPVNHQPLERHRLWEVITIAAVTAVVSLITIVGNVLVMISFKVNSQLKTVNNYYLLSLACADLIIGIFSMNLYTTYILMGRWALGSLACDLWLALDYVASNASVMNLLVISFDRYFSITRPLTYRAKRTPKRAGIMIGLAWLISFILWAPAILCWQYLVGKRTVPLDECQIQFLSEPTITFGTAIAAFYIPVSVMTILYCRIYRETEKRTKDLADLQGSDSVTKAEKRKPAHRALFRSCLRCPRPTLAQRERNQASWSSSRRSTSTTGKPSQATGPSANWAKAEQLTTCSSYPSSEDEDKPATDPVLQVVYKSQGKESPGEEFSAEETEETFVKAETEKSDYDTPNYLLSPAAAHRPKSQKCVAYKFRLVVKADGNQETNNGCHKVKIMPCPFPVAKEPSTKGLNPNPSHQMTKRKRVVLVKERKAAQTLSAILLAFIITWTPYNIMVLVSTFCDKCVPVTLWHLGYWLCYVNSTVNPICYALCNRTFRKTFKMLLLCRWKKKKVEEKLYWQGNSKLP
CHRM4 antagonist: human M4 muscarinic receptor antagonists, primary screen, CHO cells, Fluo-8 calcium fluorescence | inhibition, % at 3 µM | CHO-hM4 cells, ACh EC80 | hit rate 0.73% among 360,000 | AID 624125, 2012 | Muscarinic acetylcholine receptor M4 (Homo sapiens), P08173;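 active = inhibition above its plate's cutoff, the mean inhibition of sample wells plus 3 SD, cut at about 27% in these data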;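 note: 0% = acetylcholine EC80 with DMSO and 100% = DMSO without agonist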
M5 PAM: human M5 muscarinic receptor positive allosteric modulators, primary screen, CHO-K1 cells, Fluo-8 calcium fluorescence; Muscarinic acetylcholine receptor M5 (Homo sapiens), P08912; CHO-K1 hM5, ACh EC20 PAM; 0% = ACh EC20, 100% = ACh EC100; activation, % at 3 µM; hit rate 0.3% among 360,000; AID 624038, 2012;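 active = activation above the run cutoff, the mean activation of all test compounds plus 3 SD, cut at about 18% in these data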
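Replicates: One well per compound, no replicates | System: Human M5 receptor in CHO-K1 cells | Benchmarks: Low control EC20 acetylcholine (0%), high control EC100 acetylcholine (100%) | Probe or stimulus: Acetylcholine, EC20 level | Times: Fluo-8 loading 80 min at 37 °C plus 30 min room temperature | Signal: Intracellular calcium via Fluo-8 fluorescence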
M4 ag: human M4 muscarinic receptor agonists, primary screen, CHO-K1 cells, Fluo-8 calcium fluorescence | Muscarinic acetylcholine receptor M4 (Homo sapiens), P08173 | activation, % at 3 µM | CHO-K1 hM4/Gqi5; vehicle 0%, full acetylcholine response 100% | hit rate 0.14% among 360,000;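 active = activation above the run mean over all test wells plus 3 SD, cut at about 32% in these data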;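 note: peak over basal fluorescence ratio per well then scaled between controls; 0% = DMSO wells and 100% = acetylcholine at EC100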
M5 antag: human M5 muscarinic receptor antagonists, primary screen, CHO cells, Fluo-8 calcium fluorescence | hit rate 0.59% among 360,000 | inhibition, % at 3 µM | CHO-hM5 cells, ACh EC80 | Muscarinic acetylcholine receptor M5 (Homo sapiens), P08912 | AID 624040, 2012;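 active = inhibition above a per-plate cutoff, the mean of that plate's test compounds plus 3 SD, cut at about 27% in these data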;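 note: 0% = acetylcholine EC80 with DMSO and 100% = DMSO without agonist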
M4 PAM: human M4 muscarinic receptor positive allosteric modulators, primary screen, CHO-K1 cells, Fluo-8 calcium fluorescence | Muscarinic acetylcholine receptor M4 (Homo sapiens), P08173 | AID 624126, 2012 | hit rate 0.4% among 360,000 | activation, % at 3 µM | CHO-K1 hM4/Gqi5, ACh EC20; 0% = ACh EC20, 100% = maximal ACh;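 active = activation above its plate's cutoff, the mean activation of sample wells plus 3 SD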
* marks the source's active call; other numbers are inactive results. Rows were chosen to be rich in hits. Some 1.9% of all compounds tested hit in one or more screens of this group.

SMILES	M5 ag	CHRM4 antagonist	M5 PAM	M4 ag	M5 antag	M4 PAM
OCCN1CCN(CCCN2c3ccccc3CCc3ccccc32)CC1	-3.4	-3.7	-16.6	3.3	12.4	-0.5
COc1ccc(C2C(C#N)=C(N)Oc3cc(O)ccc32)cc1OC (stereo unspecified)	-0.6	0.5	-1.6	0.9	-9.6	-0.1
COc1ccccc1NC(=O)CSc1nnc(COc2ccccc2C)o1	-4.0	100.3*	4.2	3.0	6.3	-24.3
CCCCn1c(N)c(N(CC)C(=O)c2ccc(Cl)c(Cl)c2)c(=O)[nH]c1=O	-3.3	3.4	-8.1	0.1	28.0*	-4.1
CCOC(=O)C1(C)CCCN(C(=O)c2ccc(OC)c(OC)c2)C1 (stereo unspecified)	2.3	-9.9	3.9	0.7	-10.0	1.9
Cn1nc(C(F)(F)F)c(-c2cccc(C(F)(F)F)c2)c1NC(=O)CSCC(=O)O	1.0	-5.5	3.5	0.4	-4.5	-6.3
O=C(O)c1cc([N+](=O)[O-])ccc1NCCCc1ccccc1	34.6*	-1.4	-14.9	3.6	5.7	1.6
Cc1c(CCCl)c(Cl)n2c(nc3ccccc32)c1C#N	1.6	-4.2	5.3	0.3	14.5	9.0
COc1cc(/C=N/NC(=O)c2ccncc2)ccc1Oc1ccc([N+](=O)[O-])cn1	3.2	-3.2	18.5*	1.4	-14.4	-1.2
CCCC1C(=O)Nc2ccccc2N1C(=O)c1cccc(C)c1 (stereo unspecified)	-10.2	45.0*	-21.4	1.5	29.1*	-17.9
Cc1cc(C)c(S(=O)(=O)N2CCN(C(=O)C3COc4ccccc4O3)CC2)c(C)c1 (stereo unspecified)	-0.4	5.2	-3.9	1.1	13.7	0.9
Cc1ccc(NC(=O)CCc2c(C)[nH]c(=O)c(C#N)c2C)cc1	-3.2	7.0	0.1	-0.4	2.8	-4.4
Cc1c(NC(=S)NC(=O)CC(C)C)c(=O)n(-c2ccccc2)n1C	-5.7	79.0*	-14.6	1.4	4.5	-24.9
CCNc1nc(NC#N)nc(SCC(=O)OCC)n1	-2.7	-3.4	-4.2	0.1	1.2	-2.3
Cc1nnc(N(CCC#N)CCC#N)s1	-0.5	-0.5	-0.8	0.3	6.6	14.4
CCOc1ccc(C2C(C#N)=C(N)SC(N)=C2C#N)cc1OCC	5.1	5.3	-2.9	5.6	4.3	0.6
COc1ccc(S(=O)(=O)N2CCCCCC2)cc1C(=O)NCc1ccccc1Cl	0.4	-2.6	-0.9	-0.2	-1.9	25.5*
Cc1nc(-c2cccc(NC(=O)C3CCCCC3)c2)cs1	-1.1	-15.9	26.0*	3.2	-28.9	7.9
COc1cccc(CNC(=O)CCCn2ncn3c(cc4occc43)c2=O)c1	-1.5	0.1	-9.3	1.4	11.7	-2.0
Cc1ccc[n+](CC(=O)Nc2cc(C(F)(F)F)ccc2Cl)c1	-6.7	1.1	0.7	0.1	-3.0	0.4
CS(=O)(=O)c1ccccc1-c1nnc(NC(=O)c2ccco2)o1	-0.1	39.4*	0.3	0.2	-3.2	-4.2
CC1CCC(NC(=O)C(C)N2C(=O)C3CCCCC3C2=O)CC1 (stereo unspecified)	0.4	-3.9	7.9	0.7	-2.6	1.1
COc1ccc(CNC(=O)CNC(C)c2ccc(F)cc2)cc1 (stereo unspecified)	-2.0	53.2*	-2.3	1.6	-0.1	-18.2
Cc1ccc(C(C)NC(=O)/C(C#N)=C\c2c(C)[nH]c3ccccc23)cc1 (stereo unspecified)	27.0*	7.0	-7.1	20.7	9.8	4.8
COc1ccc(C(=O)c2ccc(Br)cc2)cc1	-0.8	-6.3	-0.3	-0.6	-7.0	5.9
